# From ChEMBL document CHEMBL4406821, “Novel dual inhibitors targeting CDK4 and VEGFR2 synergistically suppressed cancer progression and angiogenesis” (Eur J Med Chem, 2019)
# Calls of active or inactive are those of the source. No cut-off for these calls is given here.
# Legend:
# [1] = molecular target: cGMP-dependent protein kinase 1 (Homo sapiens) (UniProt Q13976); assay: Inhibition of recombinant human full length PKG1alpha at 1 uM using RRRLSFAEPG as substrate incubated for 40 mins in presence of [gamma-33P]-ATP by scintillation counting method relative to control
# Sequence of cGMP-dependent protein kinase 1 (Homo sapiens) (Q13976 whole entry): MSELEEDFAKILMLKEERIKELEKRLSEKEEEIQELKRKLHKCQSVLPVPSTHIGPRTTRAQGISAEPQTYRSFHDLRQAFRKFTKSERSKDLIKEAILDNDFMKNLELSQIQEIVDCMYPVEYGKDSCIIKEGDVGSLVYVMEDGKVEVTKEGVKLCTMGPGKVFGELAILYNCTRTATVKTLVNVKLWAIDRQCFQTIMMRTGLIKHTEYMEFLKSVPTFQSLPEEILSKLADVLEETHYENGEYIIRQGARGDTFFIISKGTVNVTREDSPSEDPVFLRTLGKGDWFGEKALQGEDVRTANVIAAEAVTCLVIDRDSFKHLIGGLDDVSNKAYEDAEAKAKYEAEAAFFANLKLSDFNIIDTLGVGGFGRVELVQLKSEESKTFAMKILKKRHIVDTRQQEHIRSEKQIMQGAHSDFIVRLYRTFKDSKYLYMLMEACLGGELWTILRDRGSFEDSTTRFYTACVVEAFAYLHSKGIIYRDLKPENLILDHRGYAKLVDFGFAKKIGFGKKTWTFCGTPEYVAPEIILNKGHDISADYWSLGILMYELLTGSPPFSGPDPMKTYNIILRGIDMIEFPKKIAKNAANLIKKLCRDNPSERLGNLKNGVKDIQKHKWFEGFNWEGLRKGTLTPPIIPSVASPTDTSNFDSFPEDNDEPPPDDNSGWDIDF
# [2] = Toxicity in NOD/SCID BALB/c mouse xenografted with human SiHa cells assessed as effect on blood parameter by measuring MPV at 40 mg/kg, po administered once two days for 4 times by hematology analyzer; assay type: organism-based; details: in vivo
# [3] = molecular target: Leukocyte tyrosine kinase receptor (Homo sapiens) (UniProt P29376); assay: Inhibition of recombinant human LTK (450 to end residues) at 1 uM using GEEPLYWSFPAKKK as substrate incubated for 40 mins in presence of [gamma-33P]-ATP by scintillation counting method relative to control
# Sequence of Leukocyte tyrosine kinase receptor (Homo sapiens) (P29376 whole entry): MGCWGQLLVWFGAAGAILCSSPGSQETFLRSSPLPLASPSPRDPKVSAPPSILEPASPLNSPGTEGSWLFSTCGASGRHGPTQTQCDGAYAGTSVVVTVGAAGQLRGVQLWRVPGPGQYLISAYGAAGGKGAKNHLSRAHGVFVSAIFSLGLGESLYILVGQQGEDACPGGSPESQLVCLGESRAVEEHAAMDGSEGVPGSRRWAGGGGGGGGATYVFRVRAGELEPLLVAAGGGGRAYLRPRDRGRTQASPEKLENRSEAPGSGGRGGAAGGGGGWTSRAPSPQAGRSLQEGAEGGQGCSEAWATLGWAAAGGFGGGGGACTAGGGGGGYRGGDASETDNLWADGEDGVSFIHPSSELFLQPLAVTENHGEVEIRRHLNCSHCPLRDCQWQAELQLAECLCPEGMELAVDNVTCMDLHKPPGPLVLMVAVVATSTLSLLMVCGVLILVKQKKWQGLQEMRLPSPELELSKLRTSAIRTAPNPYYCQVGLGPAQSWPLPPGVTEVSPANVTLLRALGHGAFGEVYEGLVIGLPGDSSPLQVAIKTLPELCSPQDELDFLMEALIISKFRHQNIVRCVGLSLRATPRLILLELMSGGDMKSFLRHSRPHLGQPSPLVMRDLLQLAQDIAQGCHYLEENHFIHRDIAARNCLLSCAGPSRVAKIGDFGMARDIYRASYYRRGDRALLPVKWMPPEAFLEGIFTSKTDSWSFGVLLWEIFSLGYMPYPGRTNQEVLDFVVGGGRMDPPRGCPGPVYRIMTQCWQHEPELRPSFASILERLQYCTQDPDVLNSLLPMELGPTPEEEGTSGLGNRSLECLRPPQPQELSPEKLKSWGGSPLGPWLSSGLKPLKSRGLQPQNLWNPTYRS
# How it was run: (§1)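 Tested at a single 1 uM in an outsourced commercial kinase-profiling panel, read as percent inhibition. Each value is the mean of two independent experiments.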
# [4] = molecular target: Tyrosine-protein kinase Lck (Homo sapiens) (UniProt P06239); assay: Inhibition of recombinant human full length LCK at 1 uM using KVEKIGEGTYGVVYK as substrate incubated for 40 mins in presence of [gamma-33P]-ATP by scintillation counting method relative to control
# Sequence of Tyrosine-protein kinase Lck (Homo sapiens) (P06239 2-509 limits assumed): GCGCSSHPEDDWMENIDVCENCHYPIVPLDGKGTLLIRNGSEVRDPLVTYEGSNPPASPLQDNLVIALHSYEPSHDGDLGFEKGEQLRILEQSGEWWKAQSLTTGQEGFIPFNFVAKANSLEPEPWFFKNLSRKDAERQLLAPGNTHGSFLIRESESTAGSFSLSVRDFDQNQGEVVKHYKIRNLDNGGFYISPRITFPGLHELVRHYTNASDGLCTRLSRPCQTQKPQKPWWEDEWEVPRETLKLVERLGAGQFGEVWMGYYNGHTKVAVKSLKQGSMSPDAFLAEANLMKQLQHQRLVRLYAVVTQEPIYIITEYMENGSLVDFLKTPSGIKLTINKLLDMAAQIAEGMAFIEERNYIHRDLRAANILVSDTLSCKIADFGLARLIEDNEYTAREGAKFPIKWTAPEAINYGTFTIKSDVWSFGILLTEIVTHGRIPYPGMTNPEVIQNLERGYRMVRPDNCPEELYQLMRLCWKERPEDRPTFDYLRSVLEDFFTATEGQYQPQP
# [5] = n-octanol/phosphate buffered saline partition coefficient, log D of the compound measured at pH 7.4 by shake flask method based HPLC analysis; assay type: physicochemical
# [6] = molecular target: Testis-specific serine/threonine-protein kinase 4 (Homo sapiens) (UniProt Q6SA08); assay: Inhibition of recombinant human full length TSSK4 at 1 uM using KKLNRTLSFAEPG as substrate incubated for 40 mins in presence of [gamma-33P]-ATP by scintillation counting method relative to control
# Sequence of Testis-specific serine/threonine-protein kinase 4 (Homo sapiens) (Q6SA08 whole entry): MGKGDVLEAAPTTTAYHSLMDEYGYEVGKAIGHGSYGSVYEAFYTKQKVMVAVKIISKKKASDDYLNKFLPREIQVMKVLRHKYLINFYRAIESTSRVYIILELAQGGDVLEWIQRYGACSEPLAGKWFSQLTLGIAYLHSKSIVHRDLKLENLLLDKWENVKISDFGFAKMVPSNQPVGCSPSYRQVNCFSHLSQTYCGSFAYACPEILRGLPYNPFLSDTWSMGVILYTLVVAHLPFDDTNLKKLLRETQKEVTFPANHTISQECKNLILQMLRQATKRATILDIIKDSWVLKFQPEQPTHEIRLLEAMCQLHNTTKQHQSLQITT
# How it was run: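 Single-point inhibition at 1 uM measured in a commercial kinase profiling panel (KinaseProfiler); each value is the mean of two independent experiments.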
# [7] = Toxicity in BALB/c mouse assessed as effect on blood parameter by measuring hemoglobin content at 40 mg/kg, po administered once two days for 4 times by hematology analyzer; details: in vivo
# [8] = molecular target: Ribosomal protein S6 kinase alpha-6 (Homo sapiens) (UniProt Q9UK32); assay: Inhibition of recombinant human full length RSK4 at 1 uM using LRRASLG as substrate incubated for 40 mins in presence of [gamma-33P]-ATP by scintillation counting method relative to control
# [9] = molecular target: Ephrin type-A receptor 4 (Homo sapiens) (UniProt P54764); assay: Inhibition of recombinant human EPhA4 (601 to 892 residues) at 1 uM using poly(Glu, Tyr) 4:1 as substrate incubated for 40 mins in presence of [gamma-33P]-ATP by scintillation counting method relative to control
# [10] = molecular target: Insulin receptor (Homo sapiens) (UniProt P06213); assay: Inhibition of recombinant activated human IR (1005 to 1310 residues) at 1 uM using KKKSPGEYVNIEFG as substrate incubated for 40 mins in presence of [gamma-33P]-ATP by scintillation counting method relative to control
# How it was run: (§2)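 Kinase panel profiling at 1 μM performed by Eurofins KinaseProfiler; percent inhibition reported as mean of two independent experiments.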
# [11] = molecular target: Tyrosine-protein kinase Tec (Homo sapiens) (UniProt P42680); assay: Inhibition of activated recombinant human TEC (174 to end residues) at 1 uM using EFPIYDFLPAKKK as substrate incubated for 40 mins in presence of [gamma-33P]-ATP by scintillation counting method relative to control
# Sequence of Tyrosine-protein kinase Tec (Homo sapiens) (P42680 whole entry): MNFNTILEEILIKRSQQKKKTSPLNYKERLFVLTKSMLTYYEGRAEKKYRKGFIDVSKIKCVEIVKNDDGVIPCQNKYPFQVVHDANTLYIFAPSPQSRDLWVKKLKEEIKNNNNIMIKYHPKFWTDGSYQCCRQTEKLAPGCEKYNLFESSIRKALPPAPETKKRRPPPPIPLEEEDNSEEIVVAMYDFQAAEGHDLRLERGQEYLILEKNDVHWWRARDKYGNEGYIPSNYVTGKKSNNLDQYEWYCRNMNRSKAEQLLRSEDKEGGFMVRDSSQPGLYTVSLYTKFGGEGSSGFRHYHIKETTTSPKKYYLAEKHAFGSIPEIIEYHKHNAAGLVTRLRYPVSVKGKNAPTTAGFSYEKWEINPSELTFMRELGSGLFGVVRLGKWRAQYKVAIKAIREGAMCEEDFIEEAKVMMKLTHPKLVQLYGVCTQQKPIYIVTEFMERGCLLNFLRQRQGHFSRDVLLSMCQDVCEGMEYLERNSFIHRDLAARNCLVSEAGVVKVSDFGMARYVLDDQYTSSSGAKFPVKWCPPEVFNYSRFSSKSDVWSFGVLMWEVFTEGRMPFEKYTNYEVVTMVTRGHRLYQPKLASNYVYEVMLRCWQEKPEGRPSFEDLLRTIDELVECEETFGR
# SiHa = assay: Induction of apoptosis in human SiHa cells assessed as increase in late apoptotic cells at 20 to 40 nM incubated for 48 hrs by annexin V FITC and propidium iodide staining based flow cytometry; assay type: functional, cell-based
# How it was run: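 Annexin V-FITC/PI double staining with flow-cytometric readout. MDA-MB-231, T-47D, SiHa and HeLa cells were treated with graded concentrations for 48 h. MDA-MB-231 and T-47D were grown in DMEM and SiHa in 1640 medium, each with 10% FBS and 1% penicillin/streptomycin at 37°C under 5% CO2. Early- and late-stage apoptotic fractions were scored.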
# [12] = molecular target: Epidermal growth factor receptor (Homo sapiens) (UniProt P00533); assay: Inhibition of recombinant human EGFR (696 to end residues) at 1 uM using poly(Glu, Tyr) 4:1 as substrate incubated for 40 mins in presence of [gamma-33P]-ATP by scintillation counting method relative to control; how it was run: as §2
# [13] = molecular target: cGMP-dependent protein kinase 1 (Homo sapiens) (UniProt Q13976); assay: Inhibition of recombinant human full length PKG1beta at 1 uM using RRRLSFAEPG as substrate incubated for 40 mins in presence of [gamma-33P]-ATP by scintillation counting method relative to control
# [14] = AUMC (0 to t) in Sprague-Dawley rat at 10 mg/kg, iv by HPLC-MS analysis; assay type: ADME, organism-based; details: in vivo
# How it was run: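 Rats fitted with jugular vein catheters for serial blood sampling. Compound dissolved in saline with 5% (v/v) DMSO and given as a single 10 mg/kg dose iv or po after an overnight fast, n = 5 per group. Plasma isolated at once and measured by HPLC with tandem MS detection. Parameters derived by noncompartmental fitting.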
# [15] = molecular target: Macrophage colony-stimulating factor 1 receptor (Homo sapiens) (UniProt P07333); assay: Inhibition of recombinant human FMS (538 to end residues) at 1 uM using KKKSPGEYVNIEF as substrate incubated for 40 mins in presence of [gamma-33P]-ATP by scintillation counting method relative to control
# Sequence of Macrophage colony-stimulating factor 1 receptor (Homo sapiens) (P07333 whole entry): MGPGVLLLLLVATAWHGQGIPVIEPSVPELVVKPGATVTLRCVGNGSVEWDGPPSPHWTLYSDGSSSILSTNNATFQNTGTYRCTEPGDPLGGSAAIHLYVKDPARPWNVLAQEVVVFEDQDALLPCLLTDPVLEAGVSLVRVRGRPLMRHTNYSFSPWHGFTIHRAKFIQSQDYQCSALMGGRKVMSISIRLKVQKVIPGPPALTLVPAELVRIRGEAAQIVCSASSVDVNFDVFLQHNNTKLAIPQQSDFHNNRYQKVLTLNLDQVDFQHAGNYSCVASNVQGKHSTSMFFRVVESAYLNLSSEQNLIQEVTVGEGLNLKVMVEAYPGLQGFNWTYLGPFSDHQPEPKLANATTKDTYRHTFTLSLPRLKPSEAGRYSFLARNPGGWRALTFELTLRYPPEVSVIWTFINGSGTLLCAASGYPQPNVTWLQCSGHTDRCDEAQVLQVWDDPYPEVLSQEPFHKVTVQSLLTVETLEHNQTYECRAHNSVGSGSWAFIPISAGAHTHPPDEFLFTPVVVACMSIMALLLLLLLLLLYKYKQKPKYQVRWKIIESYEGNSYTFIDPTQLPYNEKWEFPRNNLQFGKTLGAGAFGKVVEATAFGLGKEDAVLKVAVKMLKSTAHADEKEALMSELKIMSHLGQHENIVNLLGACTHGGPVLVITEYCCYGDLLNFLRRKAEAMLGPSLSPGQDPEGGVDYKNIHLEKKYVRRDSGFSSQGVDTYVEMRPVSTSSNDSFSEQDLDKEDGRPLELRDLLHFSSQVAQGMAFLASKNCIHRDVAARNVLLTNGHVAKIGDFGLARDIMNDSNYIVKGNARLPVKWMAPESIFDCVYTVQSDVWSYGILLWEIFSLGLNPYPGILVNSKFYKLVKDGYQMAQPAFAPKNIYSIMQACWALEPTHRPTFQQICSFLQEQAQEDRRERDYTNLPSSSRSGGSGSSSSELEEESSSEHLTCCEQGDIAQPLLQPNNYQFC
# [16] = test system: Mast/stem cell growth factor receptor Kit (Homo sapiens), P10721 [V560G]; assay: Inhibition of recombinant human cKIT V560G mutant (544 to end residues) at 1 uM using GGMEDIYFEFMGG as substrate incubated for 40 mins in presence of [gamma-33P]-ATP by scintillation counting method relative to control; how it was run: as §1
# Sequence of Mast/stem cell growth factor receptor Kit (Homo sapiens), P10721 [V560G] (P10721 whole entry V560G): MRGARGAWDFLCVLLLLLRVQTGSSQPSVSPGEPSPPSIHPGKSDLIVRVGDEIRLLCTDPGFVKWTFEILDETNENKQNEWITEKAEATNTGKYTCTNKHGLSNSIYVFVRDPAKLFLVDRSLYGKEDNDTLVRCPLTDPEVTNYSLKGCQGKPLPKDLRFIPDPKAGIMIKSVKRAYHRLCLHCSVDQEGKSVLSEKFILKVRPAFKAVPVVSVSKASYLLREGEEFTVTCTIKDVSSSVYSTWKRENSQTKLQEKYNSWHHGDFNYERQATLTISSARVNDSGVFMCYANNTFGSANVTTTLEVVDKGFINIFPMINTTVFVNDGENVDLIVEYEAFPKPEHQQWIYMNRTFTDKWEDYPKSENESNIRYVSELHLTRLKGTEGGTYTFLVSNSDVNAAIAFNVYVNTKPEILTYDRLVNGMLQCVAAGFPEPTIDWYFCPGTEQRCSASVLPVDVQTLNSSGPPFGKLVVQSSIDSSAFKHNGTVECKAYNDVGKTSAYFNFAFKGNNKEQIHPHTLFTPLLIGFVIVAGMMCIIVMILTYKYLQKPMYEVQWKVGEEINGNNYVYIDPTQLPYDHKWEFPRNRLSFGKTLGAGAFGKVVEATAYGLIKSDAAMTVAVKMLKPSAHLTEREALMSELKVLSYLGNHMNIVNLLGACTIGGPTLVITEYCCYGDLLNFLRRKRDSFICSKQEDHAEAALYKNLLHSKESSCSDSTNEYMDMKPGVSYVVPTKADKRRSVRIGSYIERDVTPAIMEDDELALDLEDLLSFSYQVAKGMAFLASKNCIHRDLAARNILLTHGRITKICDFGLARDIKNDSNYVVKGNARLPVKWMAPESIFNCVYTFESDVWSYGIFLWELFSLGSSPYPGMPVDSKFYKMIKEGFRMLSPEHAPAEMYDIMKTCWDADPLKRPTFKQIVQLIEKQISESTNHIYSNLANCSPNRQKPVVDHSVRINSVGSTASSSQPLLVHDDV
# [17] = molecular target: Rhodopsin kinase GRK7 (Homo sapiens) (UniProt Q8WTQ7); assay: Inhibition of recombinant human full length GRK7 at 1 uM using casein as substrate incubated for 40 mins in presence of [gamma-33P]-ATP by scintillation counting method relative to control
# [18] = molecular target: RAC-gamma serine/threonine-protein kinase (Homo sapiens) (UniProt Q9Y243); assay: Inhibition of recombinant human PKBgamma (117 to end residues) at 1 uM using GRPRTSSFAEGKK as substrate incubated for 40 mins in presence of [gamma-33P]-ATP by scintillation counting method relative to control
# [19] = molecular target: PI3-kinase p110-alpha/p85-alpha (Homo sapiens) (UniProt P27986+P42336); assay: Inhibition of recombinant human full length PI3K p110alpha/p85alpha at 1 uM using phosphatidylinositol 4,5-bisphosphate as substrate incubated for 40 mins in presence of [gamma-33P]-ATP by scintillation counting method relative to control; assay type: protein-complex assay
# [20] = Toxicity in NOD/SCID BALB/c mouse xenografted with human SiHa cells assessed as effect on blood parameter by measuring WBC content at 40 mg/kg, po administered once two days for 4 times by hematology analyzer; assay type: organism-based; details: in vivo
smiles,measurement,setting,value
Cc1ccc(NC(=O)C2(C(=O)Nc3ccc(Nc4ncc(F)c(-c5cc(F)c6nc(C)n(C(C)C)c6c5)n4)cc3)CC2)cc1,inhibition,[1],51%
same,Activity,[2],Non-Toxic
same,inhibition,[3],0%
same,inhibition,[4],49%
same,logD,[5],2.51
same,inhibition,[6],0%
same,Activity,[7],Non-Toxic
same,inhibition,[8],22%
same,inhibition,[9],28%
same,inhibition,[10],27%
same,inhibition,[11],1%
same,Activity,SiHa,Active
same,inhibition,[12],28%
same,inhibition,[13],45%
same,AUMCt,[14],17 mg/L.hr
same,inhibition,[15],64%
same,inhibition,[16],73%
same,inhibition,[17],8%
same,inhibition,[18],64%
same,inhibition,[19],7%
same,Activity,[20],Non-Toxic
